The text below walks through data of ChEMBL document CHEMBL1126885, “Alkylpurines as immunopotentiating agents. Synthesis and antiviral activity of certain alkylguanines” (1993).

The subject of one experiment is Semliki Forest virus. In words: In vivo antiviral protection against lethal Forest virus (SFV) infection at dosage of 100 mg/kg tested in 12 mice. The experiment is classed as functional. In a few lines: (§1)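 Female Swiss Webster mice, about 20 g, in groups of 12. Compound or placebo was dissolved in 2% aqueous sodium bicarbonate and given intraperitoneally 24 and 18 h before a lethal SFV challenge (10 LD50, pretitrated in mice). Treatment lasted 1 day. Survival was followed for 21 days, and survivor numbers were compared with placebo by two-tailed Fisher exact test.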
In turn, `CCCCCCn1c(C)nc2c(O)nc(N)nc21` came in with an Activity of 0.
For `CCCCCCn1c(Cl)nc2c(O)nc(N)nc21`, the Activity is listed as 7.
Turning to `Nc1nc(O)c2ncn(CCCCCCO)c2n1`, the Activity was determined as 2.
As to `N#CCCCCCn1cnc2c(O)nc(N)nc21`, the Activity was 5.
In turn, `Nc1nc(O)c2nc(Br)n(CCCCCCO)c2n1` returned an Activity of 2.
In the case of `CCCCCCn1c(CC)nc2c(O)nc(N)nc21`, the Activity is reported as 3.
Same read-out and setting: for `CCCCCCn1c(O)nc2c(O)nc(N)nc21` the value was 1.
Molecule `C=CCSc1nc2c(O)nc(N)nc2n1CCCCCC` had an Activity of 6.
Still for that read-out and setting: the figure for `C[C@]1(CO)OC(n2c(=O)sc3c(O)nc(N)nc32)[C@H](O)[C@@H]1O` (some centres not stated) is 11; for `C=CCn1c(=S)n(CCCCCC)c2nc(N)nc(O)c21` it is 8; for `CCCCCCn1c(S)nc2c(S)nc(N)nc21` it is 0.

Another experiment deals with Semliki Forest virus. Kind of experiment: In vivo antiviral protection against lethal Forest virus (SFV) infection at dosage of 200 mg/kg tested in 12 mice. It is filed as functional. The method in brief: as §1
On to `CCCn1cnc2c(O)nc(N)nc21`, for which the Activity is 2.
`CCCCCCn1c(=O)n(C)c2c(O)nc(N)nc21` had an Activity of 11.
`CCCCCn1c(Br)nc2c(O)nc(N)nc21`: the Activity is reported as 8.
In turn, `CCCCCn1cnc2c(O)nc(N)nc21` came in with an Activity of 8.
In turn, `CCCCn1c(Br)nc2c(O)nc(N)nc21` had an Activity of 6.
As to `CCCCCCn1cnc2c(O)nc(N)nc21`, the Activity is 12.
`Nc1nc(O)c2ncn(C3CCCCC3)c2n1`: the Activity is 0.
On the same count and under the same terms, for `CCCCCn1c(S)nc2c(O)nc(N)nc21` the value was 8; for `CCCCn1cnc2c(O)nc(N)nc21`, 10; for `Nc1nc(O)c2ncn(C3CCCC3)c2n1`, 0.
`CCCCCCCCn1c(Br)nc2c(O)nc(N)nc21` yielded an Activity of 3.
Take `CCCCCCCn1c(Br)nc2c(O)nc(N)nc21`: the Activity is listed as 1.
Molecule `CCCCCCn1c(S)nc2c(O)nc(N)nc21` displayed an Activity of 1.
Turning to `CCCCCCCCn1cnc2c(O)nc(N)nc21`, the Activity was 1.
Still for that read-out and setting: for `CCn1cnc2c(O)nc(N)nc21` the value was 1; for `CCCCCCn1c(Br)nc2c(O)nc(N)nc21`, 4.
